Test results: ChEMBL document CHEMBL3877293, “Synthesis and Antineoplastic Evaluation of Novel Unsymmetrical 1,3,4-Oxadiazoles” (J Med Chem, 2016)
The source made the active and inactive calls. The calls are words filed in the database; no cut-off is given here.

Tests used:
[1] = Cell cycle arrest in human NB1 hTERT cells assessed as S phase accumulation at 1 uM after 24 hrs by propidium iodide staining based flow cytometry (reference value: 11.8%); assay type: functional
[2] = tested on: HeLa; assay: Cytotoxicity against human HeLa cells assessed as inhibition of colony formation after 2 weeks by crystal violet staining based assay; assay type: functional, cell-based
In short: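 HeLa seeded at 100-200 cells/well in six-well plates and treated with 0.3 or 0.03 μM compound (DMSO control). Medium with compound changed every 3 days for about two weeks, until control colonies were visible. Colonies fixed and stained with 6.0% glutaraldehyde/0.5% crystal violet for 30 min, then counted against control. Done in triplicate.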

[3] = tested on: HeLa; assay: Induction of apoptosis in human HeLa cells assessed as live cells at 5 uM after 48 hrs by Annexin-V FITC/propidium iodide staining based flow cytometry (reference value: 91.1%); assay type: functional
[4] = tested on: MCF7; assay: Increase in p53 expression in human MCF7 cells at 1 uM after 24 hrs by immunoblot method relative to control; assay type: functional
In short: (§1)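 After 24 h treatment at 1 μM, cells lysed in Tris pH 8/NaCl/glycerol/NP-40/EDTA buffer with protease inhibitors. Equal lysate amounts run on 10% SDS gels, blotted to nitrocellulose, probed for p53 with GAPDH as loading control, detected by enhanced chemiluminescence. Bands quantified by densitometry against GAPDH and compared with untreated cells; three independent experiments.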

[5] = tested on: SH-SY5Y; assay: Disruption of beta-tubulin network in human SH-SY5Y cells assessed as apoptotic nuclei at 1 uM after 24 hrs by DAPI staining based immunofluorescence microscopic analysis; assay type: cell-based
In short: (§2)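 Cells seeded on glass coverslips (1 x 10^5/well), treated 24 h, fixed in 4% paraformaldehyde 15 min, permeabilized with 0.5% Triton X-100, blocked in 5% BSA/PBS, stained overnight at 4 °C with anti-β-tubulin (1:200) then fluorescent secondary antibody; nuclei counterstained with DAPI; microtubule organization and nuclear morphology examined by fluorescence microscopy.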

[6] = tested on: HeLa; assay: Induction of apoptosis in human HeLa cells assessed as necrotic cells at 5 uM after 48 hrs by Annexin-V FITC/propidium iodide staining based flow cytometry (reference value: 2.3%); assay type: functional
[7] = tested on: SH-SY5Y; assay: Disruption of beta-tubulin network in human SH-SY5Y cells assessed as pyknotic nuclei at 1 uM after 24 hrs by DAPI staining based immunofluorescence microscopic analysis; assay type: cell-based; in short: as §2
[8] = tested on: A549; assay: Induction of apoptosis in human A549 cells assessed as late apoptotic cells at 5 uM after 72 hrs by Annexin-V FITC/propidium iodide staining based flow cytometry (reference value: 5.2%); assay type: functional
[9] = Cell cycle arrest in human Kelly cells assessed as subG1 phase accumulation at 1 uM after 24 hrs by propidium iodide staining based flow cytometry relative to DMSO control; assay type: functional
[10] = Effect on p53 expression in human NB-1 cells at 1 uM after 24 hrs by immunoblot method; assay type: cell-based; conditions: nb1, 24 h; in short: as §1
[11] = Antiproliferative activity against human MRC5 cells after 72 hrs by XTT assay; assay type: cell-based; conditions: MRC5, 72 h
In short: (§3)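 Cells plated at 1500–2000 per well by doubling time, treated after 24 h with a concentration series in six triplicate wells, and incubated 72 h without a medium change. XTT reagent was then added for 4 h at 37 °C and absorbance read at 490 nm. IC50 is the concentration halving absorbance versus untreated cells. Experiments run in triplicate.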

[12] = Induction of apoptosis in human NB1 hTERT cells assessed as early apoptotic cells at 5 uM after 72 hrs by Annexin-V FITC/propidium iodide staining based flow cytometry (reference value: 0.6%); assay type: functional
[13] = Cell cycle arrest in human HeLa cells assessed as S phase accumulation at 1 uM after 8 hrs by propidium iodide staining based flow cytometry (reference value: 19.2%); assay type: functional
[14] = Cell cycle arrest in human RD cells assessed as S phase accumulation at 1 uM after 24 hrs by propidium iodide staining based flow cytometry (reference value: 14.4 +/- 0.92%); assay type: functional
[15] = Antiproliferative activity against human PC3 cells after 72 hrs by XTT assay; assay type: functional, cell-based; conditions: PC-3, 72 h; in short: as §3
[16] = Cell cycle arrest in human PC3 cells assessed as S phase accumulation at 1 uM after 24 hrs by propidium iodide staining based flow cytometry (reference value: 6.2 +/- 0.94%); assay type: functional; conditions: PC-3
[17] = tested on: HeLa; assay: Selectivity ratio of IC50 for human MCF7 cells to IC50 for human HeLa cells; assay type: functional
In short: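 XTT viability: 1500–2000 cells/well plated by doubling time; compounds added after 24 h, then 72 h further culture without medium change. XTT reagent 4 h at 37 °C, absorbance read at 490 nm. IC50 is the concentration halving absorbance versus untreated cells; triplicate experiments. Ratio is MCF7 IC50 divided by IC50 in the named line.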

[18] = Cell cycle arrest in human NB-1 cells assessed as G1 phase accumulation at 1 uM after 72 hrs by propidium iodide staining based flow cytometry (reference value: 81.7%); conditions: nb1, 72 h
[19] = Cell cycle arrest in human SK-N-AS cells assessed as G2/M phase accumulation at 1 uM after 24 hrs by propidium iodide staining based flow cytometry (reference value: 25.2 +/- 1.32%); assay type: functional
[20] = tested on: MCF7; assay: Antiproliferative activity against human MCF7 cells at 2 uM after 72 hrs by XTT assay; assay type: functional, cell-based
[21] = Cell cycle arrest in human SK-N-AS cells assessed as subG1 phase accumulation at 1 uM after 24 hrs by propidium iodide staining based flow cytometry relative to DMSO control; assay type: functional
[22] = Cell cycle arrest in human NB1 hTERT cells assessed as S phase accumulation at 1 uM after 72 hrs by propidium iodide staining based flow cytometry (reference value: 3.6%); assay type: functional
[23] = Antiproliferative activity against human SH-SY5Y cells after 72 hrs by XTT assay; assay type: functional, cell-based; in short: as §3
[24] = Cell cycle arrest in human NB1 hTERT cells assessed as G1 phase accumulation at 1 uM after 24 hrs by propidium iodide staining based flow cytometry (reference value: 52.3%); assay type: functional
[25] = tested on: MCF7; assay: Antiproliferative activity against human MCF7 cells at 0.5 uM after 72 hrs in presence of MRP1 inhibitor reversan by XTT assay relative to control; assay type: functional, cell-based
In short: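 Mcf7 cells treated after 24 h for 72 h at 37 °C, 5% CO2 with test compound at 0.5 μM alone or combined with harmine (1, 3, 5 μM) or reversan (5, 15, 25 μM). XTT was added for 4 h at 37 °C, absorbance read at 490 nm, and viability compared with control.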

[26] = Cell cycle arrest in human A549 cells assessed as subG1 phase accumulation at 1 uM after 24 hrs by propidium iodide staining based flow cytometry relative to DMSO control; assay type: functional
[27] = tested on: A549; assay: Induction of apoptosis in human A549 cells assessed as necrotic cells at 5 uM after 72 hrs by Annexin-V FITC/propidium iodide staining based flow cytometry (reference value: 1.6%); assay type: functional
[28] = Cell cycle arrest in human NB-1 cells assessed as G2/M phase accumulation at 1 uM after 48 hrs by propidium iodide staining based flow cytometry (reference value: 12.4%); conditions: nb1, 48 h
[29] = tested on: HeLa; assay: Disruption of beta-tubulin network in human HeLa cells assessed as induction of abnormal cell division at 1 uM after 24 hrs by DAPI staining based immunofluorescence microscopic analysis

Cc1[nH]c2c(c1-c1nnc(-c3ccccc3)o1)Cc1ccccc1-2
Activity [1]: 12.3% | inhibition [2]: Dose-dependent effect | Activity [3]: 6% | fold change (FC) [4]: 2 - 3 | Activity [5]: Active | Activity [6]: 4.3% | Activity [7]: Active | Activity [8]: 41.7% | Activity [9]: 13.4% | Activity [10]: Non-Toxic | IC50 [11]: 190 nM | Activity [12]: 3.8% | Activity [13]: 22.2% | Activity [14]: 10.6% | IC50 [15]: 670 nM | Activity [16]: 4.7% | Ratio IC50 [17]: 28 - 34 | Activity [18]: 77.6% | Activity [19]: 73% | Activity [20]: Active | Activity [21]: 6.3% | Activity [22]: 8.3% | IC50 [23]: 70 nM | Activity [24]: 58.8% | Activity [25]: Active | Activity [26]: 13.8% | Activity [27]: 4.6% | Activity [28]: 15% | Activity [29]: Active
